Measured values as given in ChEMBL document CHEMBL1152290, “Bis-pyranobenzoquinones as a new family of reversal agents of the multidrug resistance phenotype mediated by P-glycoprotein in mammalian cells and the protozoan parasite Leishmania” (J Med Chem, 2008).
pIC50, pKi: −log10 of the molar value. Active and inactive are the calls of the source. The calls are words filed in the database; no cut-off is given here.

Legend:
[1] = test system: Leishmania tropica; assay: Growth inhibition of Leishmania tropica promastigotes expressing MDR1 at 10 uM after 72 hrs by MTT assay in presence of daunorubicin relative to control; format: functional; settings: for inhibition of growth at 10 µM: MDR1, 72 h, read-out: GI
Outline: (§1)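 L. tropica promastigotes in log phase were resuspended at 6×10^6 cells/mL in modified RPMI 1640 with 20% heat-inactivated FBS and exposed to compound for 72 h at 28 °C. Viability was read by MTT. The resistant line overexpresses a Pgp-like transporter and is maintained in 150 µM daunorubicin.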

[2] = test system: Leishmania tropica; assay: Growth inhibition of wild type Leishmania tropica promastigotes at 10 uM after 72 hrs by MTT assay relative to control; format: functional; settings: read-out: GI; outline: as §1
[3] = Intrinsic cytotoxicity against wild type mouse NIH/3T3 cells at 10 uM after 72 hrs by MTT assay; format: cell-based, NIH3T3; settings: wild type NIH/3T3 cells, read-out: INH
Outline: (§2)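 Wild-type or MDR1 NIH-3T3 cells were plated at 3.5×10^3 per well and allowed to attach for 24 h at 37 °C under 5% CO2. Compound was then added at 10 µM and intrinsic cytotoxicity was measured by MTT colorimetric assay. Mean ±SD of three independent experiments performed in triplicate.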

[4] = test system: NIH3T3; assay: Intrinsic cytotoxicity against mouse NIH/3T3 cells overexpressing MDR1 at 3 uM after 72 hrs by MTT assay; format: functional; settings: NIH3T3, 72 h
[5] = Intrinsic cytotoxicity against wild type mouse NIH/3T3 cells at 3 uM after 72 hrs by MTT assay; settings: wild type NIH/3T3 cells
[6] = test system: NIH3T3; assay: Intrinsic cytotoxicity against mouse NIH/3T3 cells overexpressing MDR1 at 10 uM after 72 hrs by MTT assay; format: functional; settings: NIH3T3, 72 h; outline: as §2
[7] = target: T1, Broad substrate specificity ATP-binding cassette transporter ABCG2 (Homo sapiens, UniProt Q9UNQ0); assay: Inhibition of BCRP expressed in HEK293 cells assessed as mitoxantrone accumulation at 10 uM by spectrofluorimetry; format: cell-based; settings: hek293, 10 µM
T1 sequence (Q9UNQ0 whole entry): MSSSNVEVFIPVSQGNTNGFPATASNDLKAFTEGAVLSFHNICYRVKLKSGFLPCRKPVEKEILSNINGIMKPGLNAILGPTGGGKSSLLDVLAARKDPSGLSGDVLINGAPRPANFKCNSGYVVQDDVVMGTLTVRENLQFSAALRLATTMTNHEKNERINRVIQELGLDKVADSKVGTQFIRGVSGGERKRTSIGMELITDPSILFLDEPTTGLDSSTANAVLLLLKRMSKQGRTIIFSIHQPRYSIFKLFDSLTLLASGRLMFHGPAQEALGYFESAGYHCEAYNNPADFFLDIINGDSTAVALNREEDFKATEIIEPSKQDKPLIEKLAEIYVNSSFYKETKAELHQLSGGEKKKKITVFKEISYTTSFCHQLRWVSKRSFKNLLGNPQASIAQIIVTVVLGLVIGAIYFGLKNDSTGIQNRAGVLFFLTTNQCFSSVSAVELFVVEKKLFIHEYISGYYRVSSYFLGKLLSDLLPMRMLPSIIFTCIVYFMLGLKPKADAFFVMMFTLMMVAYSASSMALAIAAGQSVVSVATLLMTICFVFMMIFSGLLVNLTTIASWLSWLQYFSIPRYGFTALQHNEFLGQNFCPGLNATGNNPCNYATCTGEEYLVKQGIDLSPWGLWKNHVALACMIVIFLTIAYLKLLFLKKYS
Outline: (§3)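 Transfected cell monolayers were incubated 2 h at 37 °C with or without 10 µM compound in DMEM plus 10% HIFBS. Substrates were 5 µM mitoxantrone for HEK293-BCRP (R482) or 2 µM calcein-AM for 2008-MRP1. Cells were washed twice, lysed overnight at 4 °C in the dark in 20 mM Tris-HCl pH 7.4 with 0.2% SDS, and lysate fluorescence was read on a microplate spectrofluorometer.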

[8] = target: T2, ATP-dependent translocase ABCB1 (Homo sapiens, UniProt P08183); assay: Inhibition of human MDR1 overexpressed in mouse NIH/3T3 cells assessed as daunorubicin accumulation by flow cytometry; format: cell-based, NIH3T3
T2 sequence (P08183 whole entry): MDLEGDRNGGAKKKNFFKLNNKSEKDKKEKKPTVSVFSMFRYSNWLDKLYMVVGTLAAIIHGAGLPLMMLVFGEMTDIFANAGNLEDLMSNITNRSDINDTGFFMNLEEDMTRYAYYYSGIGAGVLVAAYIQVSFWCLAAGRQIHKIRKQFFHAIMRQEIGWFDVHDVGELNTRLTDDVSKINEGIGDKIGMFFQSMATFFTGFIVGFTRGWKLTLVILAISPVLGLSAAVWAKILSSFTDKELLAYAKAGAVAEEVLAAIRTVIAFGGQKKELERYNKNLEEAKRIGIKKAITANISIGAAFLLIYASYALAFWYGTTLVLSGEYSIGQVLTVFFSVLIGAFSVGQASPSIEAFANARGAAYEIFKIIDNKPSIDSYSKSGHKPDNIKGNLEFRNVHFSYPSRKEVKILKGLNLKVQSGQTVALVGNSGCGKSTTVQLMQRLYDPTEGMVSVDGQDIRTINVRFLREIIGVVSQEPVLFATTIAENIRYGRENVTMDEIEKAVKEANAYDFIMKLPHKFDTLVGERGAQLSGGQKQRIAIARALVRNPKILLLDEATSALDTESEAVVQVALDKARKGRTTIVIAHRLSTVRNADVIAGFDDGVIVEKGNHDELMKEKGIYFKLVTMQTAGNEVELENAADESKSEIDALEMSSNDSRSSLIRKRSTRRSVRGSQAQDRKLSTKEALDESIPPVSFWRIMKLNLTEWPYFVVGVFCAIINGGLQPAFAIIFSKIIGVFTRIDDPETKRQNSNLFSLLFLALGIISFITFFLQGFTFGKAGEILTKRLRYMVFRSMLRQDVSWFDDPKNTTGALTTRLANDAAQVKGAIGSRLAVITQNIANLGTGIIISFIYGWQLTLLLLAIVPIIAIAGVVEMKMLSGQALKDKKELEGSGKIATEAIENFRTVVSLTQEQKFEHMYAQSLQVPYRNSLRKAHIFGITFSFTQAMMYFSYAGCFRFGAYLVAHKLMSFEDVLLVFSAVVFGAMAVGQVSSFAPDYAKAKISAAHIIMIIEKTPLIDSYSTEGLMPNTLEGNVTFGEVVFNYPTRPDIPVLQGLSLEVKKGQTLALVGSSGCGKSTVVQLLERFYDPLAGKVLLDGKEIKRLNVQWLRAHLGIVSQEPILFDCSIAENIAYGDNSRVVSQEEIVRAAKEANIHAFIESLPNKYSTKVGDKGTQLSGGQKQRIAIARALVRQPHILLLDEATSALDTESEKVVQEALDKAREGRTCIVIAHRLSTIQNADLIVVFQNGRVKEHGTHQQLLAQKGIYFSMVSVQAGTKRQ
Outline: (§4)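 MDR1 and wild-type NIH-3T3 cells were incubated 0.5 h at 37 °C in DMEM plus 10% HIFBS with 2 µM daunorubicin and varying compound concentrations. Cells were washed, trypsinized, taken up in cold PBS, gated to exclude debris, and FL2 fluorescence was measured. Signals were converted to % Pgp inhibition normalized to wild type and fitted to y = Bmax·x/(Ki + x). Three experiments in triplicate.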

[9] = target: T2, ATP-dependent translocase ABCB1; assay: Inhibition of human MDR1 overexpressed in mouse NIH/3T3 cells assessed as daunorubicin accumulation at 10 uM by spectrofluorimetry; format: cell-based; settings: nih3t3, 10 µM
Outline: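 NIH-3T3 cells transfected with human MDR1-G185 were incubated 2 h at 37 °C with 10 µM daunorubicin, with or without 10 µM compound, in DMEM plus 10% HIFBS. Cells were washed twice, lysed in SDS/Tris buffer pH 7.4 overnight at 4 °C, and read by plate fluorometry. Uptake is expressed relative to wild-type NIH-3T3 accumulation (100%). Three independent experiments, ±SD.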

[10] = target: Multidrug resistance-associated protein 1 (Homo sapiens, UniProt P33527); assay: Inhibition of MRP1 expressed in human 2008 cells assessed as calcein-AM accumulation at 10 uM by spectrofluorimetry; format: cell-based; settings: human, 2008, 10 µM; outline: as §3
Multidrug resistance-associated protein 1, sequence (P33527 whole entry): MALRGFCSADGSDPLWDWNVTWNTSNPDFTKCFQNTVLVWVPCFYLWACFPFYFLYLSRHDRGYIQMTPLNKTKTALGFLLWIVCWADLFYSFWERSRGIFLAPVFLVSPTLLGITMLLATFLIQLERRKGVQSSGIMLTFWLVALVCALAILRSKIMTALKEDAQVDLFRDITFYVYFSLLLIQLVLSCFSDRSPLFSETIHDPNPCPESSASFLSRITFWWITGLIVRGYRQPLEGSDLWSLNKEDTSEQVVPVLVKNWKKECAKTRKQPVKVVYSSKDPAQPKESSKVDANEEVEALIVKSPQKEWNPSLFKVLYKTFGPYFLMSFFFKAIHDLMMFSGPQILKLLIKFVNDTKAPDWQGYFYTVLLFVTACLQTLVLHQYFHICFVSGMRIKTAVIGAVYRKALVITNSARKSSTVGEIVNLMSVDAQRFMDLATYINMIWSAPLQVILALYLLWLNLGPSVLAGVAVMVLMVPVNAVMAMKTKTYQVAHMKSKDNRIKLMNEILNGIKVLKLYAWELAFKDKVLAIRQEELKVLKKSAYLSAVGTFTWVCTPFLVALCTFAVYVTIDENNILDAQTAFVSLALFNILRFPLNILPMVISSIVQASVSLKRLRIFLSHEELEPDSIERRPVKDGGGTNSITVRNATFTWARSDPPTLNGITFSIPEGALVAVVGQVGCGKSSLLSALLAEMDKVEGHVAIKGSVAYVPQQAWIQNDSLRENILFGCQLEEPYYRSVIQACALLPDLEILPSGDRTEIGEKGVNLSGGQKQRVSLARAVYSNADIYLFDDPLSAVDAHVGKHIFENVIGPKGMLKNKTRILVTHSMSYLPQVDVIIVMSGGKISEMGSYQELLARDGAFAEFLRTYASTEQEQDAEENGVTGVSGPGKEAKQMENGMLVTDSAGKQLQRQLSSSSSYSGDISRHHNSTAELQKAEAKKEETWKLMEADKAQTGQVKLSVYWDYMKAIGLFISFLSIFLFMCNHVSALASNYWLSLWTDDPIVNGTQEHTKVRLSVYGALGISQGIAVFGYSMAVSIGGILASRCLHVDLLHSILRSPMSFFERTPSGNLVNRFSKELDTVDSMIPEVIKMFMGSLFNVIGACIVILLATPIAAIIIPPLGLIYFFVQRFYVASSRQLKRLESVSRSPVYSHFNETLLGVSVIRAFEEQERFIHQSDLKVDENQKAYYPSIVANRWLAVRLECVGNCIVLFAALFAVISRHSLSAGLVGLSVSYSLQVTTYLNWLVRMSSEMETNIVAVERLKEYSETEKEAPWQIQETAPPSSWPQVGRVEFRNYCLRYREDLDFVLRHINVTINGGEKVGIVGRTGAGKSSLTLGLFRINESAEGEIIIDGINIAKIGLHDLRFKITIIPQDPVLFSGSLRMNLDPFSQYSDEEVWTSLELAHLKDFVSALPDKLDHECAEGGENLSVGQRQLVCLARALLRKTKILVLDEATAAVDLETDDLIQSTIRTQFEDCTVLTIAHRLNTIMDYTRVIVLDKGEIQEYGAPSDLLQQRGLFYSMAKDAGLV

[11] = target: T2, ATP-dependent translocase ABCB1; assay: Inhibition of human MDR1 overexpressed in mouse NIH/3T3 cells assessed as daunorubicin accumulation by flow cytometry relative to control; format: cell-based; settings: nih3t3; outline: as §4
[12] = test system: NIH3T3; assay: Resistance index, ratio of IC50 for mouse NIH/3T3 cells expressing MDR1 to IC50 for wild type mouse NIH/3T3 cells
Outline: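 Cells were plated at 3.5×10^3 per well and attached for 24 h. MDR1 and wild-type NIH-3T3 cells were exposed for 72 h at 37 °C to increasing daunorubicin, with or without 10, 3 or 1 µM modulator. Growth was read by MTT, and IC50 came from four-parameter logistic fits. RI is the IC50 in MDR1 cells divided by the IC50 in wild-type cells. Three independent experiments.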

[13] = Intrinsic cytotoxicity against wild type mouse NIH/3T3 cells after 72 hrs by MTT assay; format: cell-based; settings: NIH3T3, 72 h
[14] = test system: NIH3T3; assay: Intrinsic cytotoxicity against mouse NIH/3T3 cells overexpressing MDR1 after 72 hrs by MTT assay; format: functional, cell-based; settings: NIH3T3, 72 h

Molecule `CC1(C)OC2=C(C(=O)C(=O)C3=C2OC(C)(C)[C@H]2COc4ccc(Br)cc4[C@@H]32)[C@@H]2c3cc(Br)ccc3OC[C@@H]21` has an inhibition of growth at 10 µM [1] greater than 75% and an inhibition of growth at 10 µM [2] of 75%.

For `CC1(C)OC2=C(C(=O)C(=O)C3=C2OC(C)(C)[C@H]2COc4c(Br)cc(Br)cc4[C@@H]32)[C@H]2c3cc(Br)cc(Br)c3OC[C@H]21`, the Activity [1] was “inactive”.

For `O[C@@H](COc1cccc2ncccc12)CN1CCN([C@@H]2c3ccccc3[C@@H]3[C@H](c4ccccc42)C3(F)F)CC1` [ZOSUQUIDAR], the cytotoxicity at 72 h, 10 µM [3] was 2.4%, the inhibition at 3 µM [4] was 3.1% and the cytotoxicity at 72 h, 3 µM [5] was 2.4%. The inhibition at 10 µM [6] was 3.1%.

With `CC1(C)OC2=C(C(=O)C3=C(C2=O)[C@H]2c4cc(Br)ccc4OC[C@H]2C(C)(C)O3)[C@H]2c3cc(Br)ccc3OC[C@H]21` the Activity [1] was “inactive”.

Work on `C[C@H]1CC[C@@H]2[C@@H]1C1=C(OC2(C)C)C2=C(C(=O)C1=O)[C@H]1[C@@H](CC[C@@H]1C)C(C)(C)O2` yielded an inhibition of growth at 10 µM [1] greater than 75%.

With `C[C@@H]1CC[C@@H]2[C@@H](C1)C1=C(OC2(C)C)C(=O)C2=C(OC(C)(C)[C@@H]3CC[C@@H](C)C[C@@H]23)C1=O` the Activity [7] was “Not Active”, the cytotoxicity at 72 h, 10 µM [3] was 0% and the pKi [8] was 6.11. For the same molecule, the Activity [9] was “Active”, the Activity [10] was “Not Active” and the inhibition at 10 µM [6] was 18.1%. For the same molecule, the “inhibition (INH)” value [11] was 72%.

With `COc1ccc2c(c1)OC[C@H]1[C@@H]2C2=C(OC1(C)C)C1=C(C(=O)C2=O)[C@H]2c3ccc(OC)cc3OC[C@H]2C(C)(C)O1` the Activity [1] was “inactive”, the Activity [7] was “Not Active” and the cytotoxicity at 72 h, 10 µM [3] was 9.7%. For the same molecule, the pKi [8] was 6.38, the Activity [9] was “Active” and the Activity [10] was “Not Active”. The inhibition at 10 µM [6] was 3.5% and the “inhibition (INH)” value [11] was 105.8%.

With `COc1cccc2c1C(=O)c1c(O)c3c(c(O)c1C2=O)C[C@@](O)(C(C)=O)C[C@@H]3O[C@H]1C[C@H](N)[C@H](O)[C@H](C)O1` [DAUNORUBICIN] the “Ratio IC50” value [12] was 23, the pIC50 [13] was 7.36 and the pIC50 [14] was 6.00.

`COc1ccc(CCN(C)CCCC(C#N)(c2ccc(OC)c(OC)c2)C(C)C)cc1OC` (stereo not drawn) showed an inhibition at 10 µM [6] of 11.2%.

With `COc1ccc2c(c1)OC[C@H]1[C@@H]2C2=C(OC1(C)C)C1=C(C(=O)C2=O)[C@@H]2c3ccc(OC)cc3OC[C@@H]2C(C)(C)O1` the inhibition of growth at 10 µM [1] was greater than 75%, the Activity [7] was “Not Active” and the cytotoxicity at 72 h, 10 µM [3] was 24.7%. For the same molecule, the pKi [8] was 5.98, the Activity [9] was “Active” and the Activity [10] was “Not Active”. The inhibition at 10 µM [6] was 10.8% and the “inhibition (INH)” value [11] was 112.5%.

With `COc1ccc2c(c1)OC[C@@H]1[C@H]2C2=C(OC1(C)C)C(=O)C1=C(OC(C)(C)[C@@H]3COc4cc(OC)ccc4[C@H]13)C2=O` the Activity [1] was “inactive”, the Activity [7] was “Not Active” and the cytotoxicity at 72 h, 10 µM [3] was 6.5%. The pKi [8] was 6.29, the Activity [9] was “Active” and the Activity [10] was “Not Active”. The inhibition at 10 µM [6] was 0% and the “inhibition (INH)” value [11] was 104.3%.

Molecule `CC1(C)OC2=C(C(=O)C(=O)C3=C2OC(C)(C)[C@H]2COc4ccc5ccccc5c4[C@@H]32)[C@@H]2c3c(ccc4ccccc34)OC[C@@H]21` has an inhibition of growth at 10 µM [1] of 100%.

In the case of `CC1(C)OC2=C(C(=O)C(=O)C3=C2OC(C)(C)[C@H]2COc4ccc(Br)cc4[C@@H]32)[C@H]2c3cc(Br)ccc3OC[C@H]21`, the Activity [1] was “inactive”.

In the case of `C[C@@H]1CC[C@H]2[C@H](C1)C1=C(OC2(C)C)C2=C(C(=O)C1=O)[C@H]1C[C@@H](C)CC[C@@H]1C(C)(C)O2`, the inhibition of growth at 10 µM [1] was greater than 75%.

With `CC1(C)OC2=C(C(=O)C(=O)C3=C2OC(C)(C)[C@H]2COc4c(Br)cc(Br)cc4[C@@H]32)[C@@H]2c3cc(Br)cc(Br)c3OC[C@@H]21` the Activity [1] was “inactive”.
